# Assay results: ChEMBL document CHEMBL1132452, “Synthesis and anticonvulsant activity of novel and potent 2,3-benzodiazepine AMPA/kainate receptor antagonists” (J Med Chem, 1999)
# Legend:
# Mus musculus [1] = species on record: Mus musculus; test: The compound was tested for Anticonvulsant activity against Pentylenetetrazole (PTZ) induced seizures in Swiss mice; format: functional
# How it was run: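 Male Swiss mice (20–26 g, 42–48 days) pretreated ip with the compound in 30% DMSO/70% saline, then 45 min later PTZ 85 mg/kg (CD97) sc. Observed for 30 min; protection was absence of clonic spasms lasting at least 5 s. ED50 by Litchfield–Wilcoxon, at least 32 animals.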
# Mus musculus [2] = species on record: Mus musculus; test: The compound was tested for Anticonvulsant activity against audiogenic seizures in DBA/2 mice in tonic phase; format: functional
# How it was run: (§1)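 Male DBA/2 mice (8–12 g, 22–25 days), groups of 10 per dose, given the compound ip in 30% DMSO/70% saline at doses within 3.3–200 µmol/kg. Sound stimulation 30 min later; latency and incidence of seizure phases scored. ED50 per phase by Litchfield–Wilcoxon, at least 32 animals per value.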
# Mus musculus [3] = species on record: Mus musculus; test: The compound was tested for Anticonvulsant activity against maximal electroshock (MES) induced seizures in Swiss mice.; format: functional
# How it was run: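 Swiss mice given the compound ip in 30% DMSO/70% saline, then 45 min later ear-clip electroshock (50 mA, 20 ms pulses, 35 Hz, 400 ms). Protection was abolition of tonic hindlimb extension. Four to five doses, 8–10 mice each; ED50 by Litchfield–Wilcoxon.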
# [4] = Relative lipophilicity of the compound; format: physicochemical; details: reversed-phase TLC, acetone/water 2:1
# How it was run: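 Reversed-phase TLC on plates dried at 105 °C for 1 h. Mobile phase acetone/water 2:1 (v/v). Compound in CHCl3 (3 mg/mL), 1 µL spotted. Five runs, each with a different placement on the plate. Mean Rf converted by Rm = log[(1/Rf) − 1]; higher Rm means higher lipophilicity.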
# Mus musculus [5] = species on record: Mus musculus; test: The compound was tested for locomotor deficit (rotarod test) in Swiss mice.
# Mus musculus [6] = species on record: Mus musculus; test: The compound was tested for Anticonvulsant activity against audiogenic seizures in DBA/2 mice in clonic phase; format: functional; how it was run: as §1
# Mus musculus [7] = test: The compound was tested for Anticonvulsant activity against audiogenic seizures in DBA/2 mice in clonic phase. 120 min after ip administration.; format: functional; details: 2 h
# How it was run: (§2)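 Time course in male DBA/2 mice (8–12 g, 22–25 days) after ip dosing in 30% DMSO/70% saline, with auditory stimulation at the stated time after injection. Groups of 10 mice per time point; clonic-phase ED50 (95% confidence limits) by Litchfield–Wilcoxon, at least 32 animals per value.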
# Mus musculus [8] = species on record: Mus musculus; test: The compound was tested for Anticonvulsant activity against audiogenic seizures in DBA/2 mice after pretreatment with Aniracetam in clonic phase; format: functional
# How it was run: (§3)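 Male DBA/2 mice (8–12 g, 22–25 days) given aniracetam 50 nmol icv 30 min before the ip compound (30% DMSO/saline), i.e. 60 min before auditory stimulation. Clonic or tonic phase incidence scored; ED50 by Litchfield–Wilcoxon, at least 32 animals.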
# Mus musculus [9] = test: The compound was tested for Anticonvulsant activity against audiogenic seizures in DBA/2 mice in clonic phase. 90 min after ip administration.; format: functional; details: 1.5 h; how it was run: as §2
# Mus musculus [10] = test: The compound was tested for Anticonvulsant activity against audiogenic seizures in DBA/2 mice in clonic phase. 15 min after ip administration.; format: functional; details: 0.25 h; how it was run: as §2
# Mus musculus [11] = species on record: Mus musculus; test: The compound was tested for Anticonvulsant activity against audiogenic seizures in DBA/2 mice after pretreatment with Aniracetam in tonic phase.; format: functional; how it was run: as §3
# Mus musculus [12] = species on record: Mus musculus; test: The compound was tested for Anticonvulsant activity against AMPA induced seizures in DBA/2 mice in tonic phase; format: functional
# Mus musculus [13] = test: The compound was tested for Anticonvulsant activity against audiogenic seizures in DBA/2 mice in clonic phase. 45 min after ip administration.; format: functional; details: 0.75 h; how it was run: as §2
# Mus musculus [14] = species on record: Mus musculus; test: The compound was tested for Anticonvulsant activity against KA induced seizures in DBA/2 mice.; format: functional
# Mus musculus [15] = species on record: Mus musculus; test: The compound was tested for Anticonvulsant activity against AMPA induced seizures in DBA/2 mice clonic phase.; format: functional
# Mus musculus [16] = test: The compound was tested for Anticonvulsant activity against audiogenic seizures in DBA/2 mice in clonic phase. 60 min after ip administration.; format: functional; details: 1 h; how it was run: as §2
# Mus musculus [17] = test: The compound was tested for Anticonvulsant activity against audiogenic seizures in DBA/2 mice in clonic phase. 30 min after ip administration.; format: functional; details: 0.5 h; how it was run: as §2
SMILES,ED50 (Mus musculus [1]) [µmol/kg],ED50 (Mus musculus [2]) [µmol/kg],ED50 (Mus musculus [3]) [µmol/kg],Rm [4],TD50 (Mus musculus [5]) [µM/kg],ED50 (Mus musculus [6]) [µmol/kg],ED50 (Mus musculus [7]) [µmol/kg],ED50 (Mus musculus [8]) [µmol/kg],ED50 (Mus musculus [9]) [µmol/kg],ED50 (Mus musculus [10]) [µmol/kg],ED50 (Mus musculus [11]) [µmol/kg],ED50 (Mus musculus [12]) [µmol/kg],ED50 (Mus musculus [13]) [µmol/kg],ED50 (Mus musculus [14]) [µmol/kg],ED50 (Mus musculus [15]) [µmol/kg],ED50 (Mus musculus [16]) [µmol/kg],ED50 (Mus musculus [17]) [µmol/kg]
CCCNC(=O)N1N=C(c2ccc(N)cc2)c2cc3c(cc2CC1=O)OCO3,> 100,49.2,76.5,-0.25,182,69.4,,,,,,,,,,,
Nc1ccc(C2=NN=C(S)Cc3cc4c(cc32)OCO4)cc1,25.2,5.09,9.79,-0.269,39.8,11.8,> 50,31.4,45,5.9,16.3,11.5,13.4,15.6,15.6,19.6,11.8
CCNC(=O)N1N=C(c2cccc(N)c2)c2cc3c(cc2CC1=O)OCO3,90.7,32.1,60.2,-0.323,126,44.9,,,,,,,,,,,
Nc1ccc(C2=NNC(=O)Cc3cc4c(cc32)OCO4)cc1,71.8,10.9,32.1,-0.552,99.1,15.4,> 50,62.6,> 50,7.55,39.6,28.5,18.7,19.6,37.9,21.3,15.4
SC1=NN=C(c2ccccc2)c2cc3c(cc2C1)OCO3,80.3,18.8,37.8,-0.185,97.1,23.8,,,,,,,,,,,23.8
CNC(=O)N1N=C(c2cccc(N)c2)c2cc3c(cc2CC1=O)OCO3,19.6,11.2,21.4,-0.441,48.9,13.6,,,,,,,,,,,13.6
CCCNC(=O)N1N=C(c2cccc(N)c2)c2cc3c(cc2CC1=O)OCO3,> 100,63.8,> 100,-0.181,>100,85.3,,,,,,,,,,,
Nc1cccc(C2=NN=C(S)Cc3cc4c(cc32)OCO4)c1,40.2,8.88,30.9,-0.213,53.7,16.7,> 50,65.2,45.2,32.6,85.9,26.2,15.2,18.6,32.8,22.4,16.7
CCCCNC(=O)N1N=C(c2ccc(N)cc2)c2cc3c(cc2CC1=O)OCO3,> 100,32.6,79.7,-0.11,108,38.7,,,,,,,,,,,
CCNC(=O)N1N=C(c2ccc(N)cc2)c2cc3c(cc2CC1=O)OCO3,68.2,23.8,52.5,-0.368,134,35,,,,,,,,,,,
CCCCNC(=O)N1N=C(c2cccc(N)c2)c2cc3c(cc2CC1=O)OCO3,36.4,12.7,26.6,-0.075,56.2,18.1,,,,,,,,,,,
CNC(=O)N1N=C(c2ccc(N)cc2)c2cc3c(cc2CC1=O)OCO3,16.3,8.7,18.6,-0.459,48.6,12.4,40.8,33.9,19.4,14.3,31,10.3,12.1,8.61,18.6,13,12.4
O=C1Cc2cc3c(cc2C(c2ccccc2)=NN1)OCO3,78,40.6,42.6,-0.215,159,43.3,,,,,,,,,,,43.3
Nc1cccc(C2=NNC(=O)Cc3cc4c(cc32)OCO4)c1,40.5,12.7,19.3,-0.484,101,18,> 50,55,47.1,> 50,40.6,23.8,19.1,23.2,29.2,26.3,18
CC1=NN=C(c2ccc(N)cc2)c2cc3c(cc2C1)OCO3 [GYKI-52466],,,,-0.404,76.1,,> 50,,> 50,10.8,,,37.2,27.8,,,
